Hits are enriched below; roughly 2.4% of the tested compounds scored in any of these assays.
HTR5A ag ctr: HTR5A agonists in luminescence cell assay, primary screen, counter-screen for OPRM1-OPRD1 heterodimer agonist project, full-deck HTS. 5-hydroxytryptamine receptor 5A (Homo sapiens), P47898. cell-based. activation, % at 9.3 µM. actives 0.61% (n = 340,000). AID 504692, 2011; in the data active = activation mostly above about 9.5%, no sharp cut-off; inactive = mostly below about 7.6%;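 note: 0% = cells with vehicle only and 100% = reference agonist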
MC4R antagonist: MC4R antagonists of cAMP signaling, primary screen, cell-based, TR-FRET, antagonist arm of biased-ligand search; Melanocortin receptor 4 (Homo sapiens), P32245; MC4R-expressing cells, MTII-stimulated cAMP, LANCE TR-FRET; inhibition, % at 6.5 µM; actives 0.48% (n = 360,000); AID 540295, 2011;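 active = inhibition above its plate's cutoff, the mean of tested wells on that plate plus 3 SD, cut at about 29% in these data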;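 note: 0% = Melanotan II alone and 100% = Melanotan II plus saturating MCL0020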
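Assay system: U2OS-MC4R stable cell line; Also added: Melanotan II; Technique: Eu-cAMP/anti-cAMP TR-FRET, emission 671 nm; Times: 30-min compound, 1-h challenge, 1-h detection, room temperature.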
OPRM1-OPRD1 ag: agonists of OPRM1-OPRD1 heterodimerization, primary screen, cell-based, luminescence; Mu-type opioid receptor (Homo sapiens) + Delta-type opioid receptor (Homo sapiens), …; cells; activation, % at 9.3 µM; actives 0.3% (n = 340,000); in the data active = activation above about 18%;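 note: 0% = vehicle-treated cells and 100% = reference agonist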
Target sequence (P35372 whole entry, looked up): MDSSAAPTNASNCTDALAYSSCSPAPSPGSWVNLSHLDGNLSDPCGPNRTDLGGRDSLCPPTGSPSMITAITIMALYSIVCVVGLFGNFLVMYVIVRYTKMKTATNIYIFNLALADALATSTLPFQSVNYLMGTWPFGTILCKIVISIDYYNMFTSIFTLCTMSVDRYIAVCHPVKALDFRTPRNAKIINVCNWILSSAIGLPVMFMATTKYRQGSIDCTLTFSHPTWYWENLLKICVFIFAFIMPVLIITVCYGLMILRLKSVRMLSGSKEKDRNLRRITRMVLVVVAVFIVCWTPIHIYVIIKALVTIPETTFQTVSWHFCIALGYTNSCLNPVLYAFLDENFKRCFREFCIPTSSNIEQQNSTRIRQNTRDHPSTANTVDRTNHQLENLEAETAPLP
Target sequence (P41143 whole entry, looked up): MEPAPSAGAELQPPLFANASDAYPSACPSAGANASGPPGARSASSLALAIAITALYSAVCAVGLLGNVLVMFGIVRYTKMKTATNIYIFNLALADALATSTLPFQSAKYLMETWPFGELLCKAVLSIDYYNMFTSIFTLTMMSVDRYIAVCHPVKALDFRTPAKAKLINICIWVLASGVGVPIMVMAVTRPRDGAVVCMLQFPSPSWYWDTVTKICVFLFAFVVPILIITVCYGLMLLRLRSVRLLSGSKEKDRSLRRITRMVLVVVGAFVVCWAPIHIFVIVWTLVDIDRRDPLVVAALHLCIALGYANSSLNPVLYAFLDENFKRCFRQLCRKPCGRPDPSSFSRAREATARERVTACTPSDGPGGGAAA
MC4R ag barr: MC4R agonists recruiting beta-arrestin, primary screen, cell-based, luminescence, agonist arm of biased-ligand search. AID 540308, 2011. actives 0.98% (n = 360,000). activation, % at 8.9 µM. U2OS MC4R beta-arrestin complementation; percent of melanotan II response, DMSO zero. Melanocortin receptor 4 (Homo sapiens), P32245;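 active = activation above a per-plate cutoff, the mean activation of sample wells on that plate plus 3 SD, cut at about 8% in these data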
HTR5A inv ag: HTR5A inverse agonists in luminescence cell assay, primary screen, counter-screen for OPRM1-OPRD1 heterodimer inverse agonist project, full-deck HTS | actives 0.083% (n = 340,000) | HTR5A cell line, inverse agonism | 5-hydroxytryptamine receptor 5A (Homo sapiens), P47898 | inhibition, % at 9.3 µM; in the data active = inhibition mostly above about 23%, no sharp cut-off; inactive = mostly below about 18%;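 note: 0% = cells with DMSO and 100% = no-cell wells with DMSO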
OPRM1-OPRD1 inv: inverse agonists of MOR-DOR heterodimerization, primary screen, cell-based, luminescence. AID 504357, 2011. actives 0.21% (n = 340,000). cell-based MOR-DOR heterodimer luminescence, inverse agonism. inhibition, % at 9.3 µM; in the data active = inhibition above about 22%, passing the limit was not always enough;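 note: 0% = cells with DMSO and 100% = wells without cells with DMSO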
Active calls of the source: *; nt = not tested or not shown.

SMILES	HTR5A ag ctr	MC4R antagonist	OPRM1-OPRD1 ag	MC4R ag barr	HTR5A inv ag	OPRM1-OPRD1 inv
Cc1cccc(N2CCN(S(=O)(=O)c3ccc4c(c3)NC(=O)C(C)S4)CC2)c1C (stereo not drawn)	-1	-4	2	-2	2	-10
O=C(CSc1nc2cc(Cl)ccc2o1)Nc1ccc(N2CCOCC2)cc1	1	-3	0	19*	2	1
Cc1c(N)cc2c(c1N)C(C)(C)CC2(C)C	0	-5	7	-1	1	-37
CC(C)(c1ccccc1)c1ccc(OCCCN2CCNCC2)cc1	-1	5	1	-1	3	-4
COc1ccc(CNC(=O)CN2C(=O)C(C)N(c3ccc(C)cc3)C2=O)cc1 (stereo not drawn)	12*	-3	-1	0	-8	8
Cc1cc(C)cc(OC(=O)CCN2C(=O)c3ccccc3C2=O)c1	5	0	3	3	-12	-16
Cc1onc(-c2ccccc2)c1C(=O)OCC(=O)NC(C)c1ccc(Cl)cc1 (stereo not drawn)	6	-5	5	-1	-14	-21
CCOC(=O)C(C(=O)OCC)C1OC(=O)c2cc3c(cc21)C(=O)OC3C(C(=O)OCC)C(=O)OCC (stereo not drawn)	4	5	5	-1	-12	-27
Cc1cc(-c2nnc3n2N=C(c2ccc(-c4ccccc4)cc2)CS3)n[nH]1	15	13	-3	9.3*	-37	13
O=C(COC(=O)c1n[nH]c2ccccc12)Nc1ccc(Cl)cc1[N+](=O)[O-]	2	-10	11	9.1*	-6	-57
CC(OC(=O)CNS(=O)(=O)c1ccc(C#N)cc1)C(=O)Nc1ccc(Cl)cn1 (stereo not drawn)	11*	17	-1	0	2	8
COCCNC(=O)CN(Cc1ccc(F)cc1)C(=O)CCC(=O)Nc1nccs1	-3	6	2	1	8	-12
CC(=O)Nc1nc2n(n1)C(c1ccccc1)C=C(c1ccccc1)N2 (stereo not drawn)	-12	0	-3	0	32*	17
COc1ccc(-c2ccc(SCC(=O)N3CCCC3)nn2)cc1OC	11*	4	0	-2	-20	0
O=C(Nc1nccs1)c1sc2ccccc2c1Cl	1	-4	-1	1	-16	3
CC(C)(C)OC(=O)N1CCC[C@H]1C(=O)Nc1ccc(C#N)cc1	9.6*	4	-1	0	-37	3
CCOc1[nH]n(-c2ccccc2)c(=O)c1C=Nc1ccccc1	13*	7	0	2	7	-3
CC(C)c1cc(NC(=O)c2ccccc2)cc(C(C)C)c1O	2	0	-5	1	-1	22
O=C(Nc1cccc(C(F)(F)F)c1)c1sc(Cl)nc1C(F)(F)F	9.4*	21	4	0	-35	-18
CC1CCCCC1NCC(=O)Nc1ccccc1-c1ccccc1 (stereo not drawn)	2	11	7	9.5*	-28	-40
COc1ccc(C(=O)SC2=NCCS2)cc1	12*	11	2	1	-13	-12
Oc1ccccc1C=NN=C1c2ccccc2-c2ccccc21	-4	0	-5	0	15	23
CC(C)CN1CCN(Cc2nc(C(C)C)cs2)CC1CCO (stereo not drawn)	11*	10	0	0	-30	1
CCOC(=O)[C@H]1[C@H]2COc3ccc(Br)cc3[C@@H]2N2C(=O)CN(Cc3ccc(F)cc3)C(=O)[C@@]12C	3	12	1	2	2	-7
O=C(NNC(=O)c1ccccc1[N+](=O)[O-])c1cccs1	3	18	-3	0	-8	15
SMILES	HTR5A ag ctr	MC4R antagonist	OPRM1-OPRD1 ag	MC4R ag barr	HTR5A inv ag	OPRM1-OPRD1 inv
O=C(O)C1CCN(c2nc(-c3ccccc3)nc3c2oc2ccccc23)CC1	-7	17	1	-4	-7	-5
COC(=O)COc1cccc(NC(=O)COc2ccccc2)c1	2	9	-3	-1	-5	16
C[C@@H]1CN([C@H](C)CO)C(=O)CCCn2nncc2CO[C@@H]1CN(C)C(=O)c1ccccc1	nt	7	nt	-1	nt	nt
COC(=O)c1ccc(CS(=O)(=O)c2ccc(F)cc2)o1	1	1	-2	-2	-3	10
NC(=O)C1(c2ccccc2)OC1c1ccccc1 (stereo not drawn)	1	3	1	1	3	-5
CCCCCCSc1ccc([C@H]2N[C@@](C)(C(=O)OC)[C@H]3C(=O)N(CC)C(=O)[C@@H]23)cc1	3	12	5	4	5	-21
Cc1ccccc1CN1CCC(n2nccc2NC(=O)CCCc2ccccc2)CC1	-2	1	0	-2	10	-1
Cc1c([N+](=O)[O-])cc(C(=O)Nc2ccc3ncccc3c2)cc1[N+](=O)[O-]	9.5*	0	8	5	-36	-40
CN1CCN(CC(=O)Nc2c(C#N)cnn2-c2ccccc2)CC1	nt	3	nt	0	nt	nt
CN(Cc1cccc(F)c1)C(=O)c1ccccc1Sc1ccccc1C#N	-1	1	-3	2	-37	14
CC1=CC2=NC(=O)/C(=C\c3ccc(-c4cccc(Cl)c4)o3)C(=N)N2O1	4	-11	1	12*	-32	-5
O=C1Nc2ccccc2SC1=Cc1ccccc1	nt	0	nt	-1	nt	nt
O=C(CSc1ccc(Cl)cc1)Nc1ccc(N2CCN(C(=O)c3ccc(Cl)cc3)CC2)cc1	-3	16	5	14*	1	-27
Cc1ccc2c(c1)c1c3n2CCCNC3CCC1 (stereo not drawn)	10*	-7	3	0	10	-15
CS(=O)(=O)NCCSc1cc(C(F)(F)F)nc2ccccc12	12*	-2	-4	1	2	21
COc1ccccc1OCCOc1ccc(/C=C2/C(=N)N3OC(C)=CC3=NC2=O)cc1OC	6	12	-2	19*	3	9
Cc1cc(F)cc(-c2cc(C(=O)NCc3ccccn3)[nH]n2)c1	nt	5	nt	0	nt	nt
Cc1ccc(NC(=O)CC2S/C(=N/c3nccs3)N(C)C2=O)cc1C (stereo not drawn)	1	-2	0	8.6*	-8	2

Bioassay records deposited in PubChem by The Scripps Research Institute Molecular Screening Center.
